Holding throughout (format): functional, cell-based
For data set [1], the target named is T1, ATP-dependent translocase ABCB1 (Homo sapiens, UniProt P08183). The data set can be described thus: TP_TRANSPORTER: inhibition of cyclosporin A transcellular transport by PSC833 at a concentration of 30uM in MDR1-expressing MDCKII cells. The settings on record: dog, mdck-ii.
The target of data set [2] is T2, ATP-dependent translocase ABCB1 (Mus musculus, UniProt P21447). Briefly: TP_TRANSPORTER: inhibition of levetiracetam transcellular transport by PSC833 at a concentration of 30uM in mdr1a-expressing LLC-PK1 cells. Conditions: pig, llc-pk1, 30 µM.
T2 sequence (P21447 whole entry): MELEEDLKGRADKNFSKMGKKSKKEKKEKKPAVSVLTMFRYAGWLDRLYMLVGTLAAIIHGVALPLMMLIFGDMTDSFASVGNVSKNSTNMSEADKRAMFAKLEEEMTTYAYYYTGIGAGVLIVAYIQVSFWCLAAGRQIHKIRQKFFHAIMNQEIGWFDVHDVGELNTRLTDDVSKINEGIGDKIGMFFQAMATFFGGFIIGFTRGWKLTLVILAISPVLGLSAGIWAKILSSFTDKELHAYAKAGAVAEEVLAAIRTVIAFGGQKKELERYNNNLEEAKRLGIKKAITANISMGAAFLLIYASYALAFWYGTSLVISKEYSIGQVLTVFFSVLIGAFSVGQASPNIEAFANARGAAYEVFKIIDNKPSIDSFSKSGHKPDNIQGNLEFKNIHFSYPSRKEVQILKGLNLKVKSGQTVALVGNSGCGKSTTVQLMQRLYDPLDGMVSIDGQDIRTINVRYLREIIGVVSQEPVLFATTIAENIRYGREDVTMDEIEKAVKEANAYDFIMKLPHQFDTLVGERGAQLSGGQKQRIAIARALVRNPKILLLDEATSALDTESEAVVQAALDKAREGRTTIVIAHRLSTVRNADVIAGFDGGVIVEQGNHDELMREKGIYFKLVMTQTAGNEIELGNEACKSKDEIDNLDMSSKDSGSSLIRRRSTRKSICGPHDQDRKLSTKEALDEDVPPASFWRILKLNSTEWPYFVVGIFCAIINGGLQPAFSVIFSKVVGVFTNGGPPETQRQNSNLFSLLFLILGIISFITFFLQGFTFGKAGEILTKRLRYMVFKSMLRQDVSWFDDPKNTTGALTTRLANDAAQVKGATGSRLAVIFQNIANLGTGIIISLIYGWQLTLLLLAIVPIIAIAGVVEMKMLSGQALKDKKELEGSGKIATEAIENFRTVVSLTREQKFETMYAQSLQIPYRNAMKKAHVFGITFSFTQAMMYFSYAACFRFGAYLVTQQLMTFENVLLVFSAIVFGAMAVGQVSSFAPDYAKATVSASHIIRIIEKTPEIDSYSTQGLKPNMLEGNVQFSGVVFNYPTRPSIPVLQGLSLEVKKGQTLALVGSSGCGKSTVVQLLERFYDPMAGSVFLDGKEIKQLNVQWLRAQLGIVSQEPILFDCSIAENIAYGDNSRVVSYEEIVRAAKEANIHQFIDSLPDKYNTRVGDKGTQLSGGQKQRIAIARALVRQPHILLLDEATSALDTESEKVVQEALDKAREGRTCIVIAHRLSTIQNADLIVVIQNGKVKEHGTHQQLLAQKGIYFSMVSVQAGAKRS
The target in data set [3] is T2, ATP-dependent translocase ABCB1. Briefly: TP_TRANSPORTER: inhibition of cyclosporin A transcellular transport by PSC833 at a concentration of 30uM in mdr1a-expressing LLC-PK1 cells. Conditions: pig, llc-pk1, 30 µM.
For data set [4] the target is unchanged. The data set can be described thus: TP_TRANSPORTER: inhibition of phenytoin transcellular transport by PSC833 at a concentration of 30uM in mdr1a-expressing LLC-PK1 cells. Conditions: pig, llc-pk1, 30 µM.
Data set [5] addresses T1, ATP-dependent translocase ABCB1. Briefly: TP_TRANSPORTER: inhibition of cyclosporin A transcellular transport by tariquidar at a concentration of 0.2uM in MDR1-expressing MDCKII cells. Conditions: dog, mdck-ii.
The target in data set [6] is ATP-binding cassette sub-family C member 2 (Homo sapiens, UniProt Q92887). Briefly: TP_TRANSPORTER: transcellular transport in MRP2-expressing MDCKII cells. The settings on record: dog, mdck-ii. In outline:
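Directional transcellular transport was measured across polarized MDCKII monolayers transfected with human MRP2 cDNA and compared with wildtype MDCKII cells. Vinblastine served as the reference MRP2 substrate. The read-out was the transport ratio (TR).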

Data set [7] has as its target T2, ATP-dependent translocase ABCB1. Briefly: TP_TRANSPORTER: transcellular transport in mdr1a-expressing LLC-PK1 cells. Conditions: pig. In outline: (§1)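 Polarized monolayers of LLC-PK1 pig kidney cells transfected with human MDR1, mouse mdr1a or mouse mdr1b cDNA, paired with wildtype LLC-PK1 monolayers. Directional transport across the monolayer was expressed as a transport ratio. The Pgp inhibitor PSC833 was used to test whether transport was Pgp-specific. Cyclosporin A served as the positive-control Pgp substrate.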

Data set [8] deals with ATP-dependent translocase ABCB1 (Mus musculus, UniProt P06795). Briefly: TP_TRANSPORTER: transcellular transport in mdr1b-expressing LLC-PK1 cells. The settings on record: pig. In outline:
as §1

For data set [9], the target named is T1, ATP-dependent translocase ABCB1. Briefly: TP_TRANSPORTER: transcellular transport in MDR1-expressing LLC-PK1 cells. Conditions: pig. In outline: as §1
Data set [10] shares this target. Briefly: TP_TRANSPORTER: inhibition of cyclosporin A transcellular transport by carbamazapine 224 uM in MDR1-expressing LLC-PK1 cells. The settings on record: pig, llc-pk1, 224 µM.
Data set [11] has as its target T2, ATP-dependent translocase ABCB1. Briefly: TP_TRANSPORTER: inhibition of cyclosporin A transcellular transport by carbamazepine at a concentration of 224uM in mdr1a-expressing LLC-PK1 cells. Conditions: pig, llc-pk1, 224 µM.

ATP-binding cassette sub-family C member 2, sequence (Q92887 whole entry): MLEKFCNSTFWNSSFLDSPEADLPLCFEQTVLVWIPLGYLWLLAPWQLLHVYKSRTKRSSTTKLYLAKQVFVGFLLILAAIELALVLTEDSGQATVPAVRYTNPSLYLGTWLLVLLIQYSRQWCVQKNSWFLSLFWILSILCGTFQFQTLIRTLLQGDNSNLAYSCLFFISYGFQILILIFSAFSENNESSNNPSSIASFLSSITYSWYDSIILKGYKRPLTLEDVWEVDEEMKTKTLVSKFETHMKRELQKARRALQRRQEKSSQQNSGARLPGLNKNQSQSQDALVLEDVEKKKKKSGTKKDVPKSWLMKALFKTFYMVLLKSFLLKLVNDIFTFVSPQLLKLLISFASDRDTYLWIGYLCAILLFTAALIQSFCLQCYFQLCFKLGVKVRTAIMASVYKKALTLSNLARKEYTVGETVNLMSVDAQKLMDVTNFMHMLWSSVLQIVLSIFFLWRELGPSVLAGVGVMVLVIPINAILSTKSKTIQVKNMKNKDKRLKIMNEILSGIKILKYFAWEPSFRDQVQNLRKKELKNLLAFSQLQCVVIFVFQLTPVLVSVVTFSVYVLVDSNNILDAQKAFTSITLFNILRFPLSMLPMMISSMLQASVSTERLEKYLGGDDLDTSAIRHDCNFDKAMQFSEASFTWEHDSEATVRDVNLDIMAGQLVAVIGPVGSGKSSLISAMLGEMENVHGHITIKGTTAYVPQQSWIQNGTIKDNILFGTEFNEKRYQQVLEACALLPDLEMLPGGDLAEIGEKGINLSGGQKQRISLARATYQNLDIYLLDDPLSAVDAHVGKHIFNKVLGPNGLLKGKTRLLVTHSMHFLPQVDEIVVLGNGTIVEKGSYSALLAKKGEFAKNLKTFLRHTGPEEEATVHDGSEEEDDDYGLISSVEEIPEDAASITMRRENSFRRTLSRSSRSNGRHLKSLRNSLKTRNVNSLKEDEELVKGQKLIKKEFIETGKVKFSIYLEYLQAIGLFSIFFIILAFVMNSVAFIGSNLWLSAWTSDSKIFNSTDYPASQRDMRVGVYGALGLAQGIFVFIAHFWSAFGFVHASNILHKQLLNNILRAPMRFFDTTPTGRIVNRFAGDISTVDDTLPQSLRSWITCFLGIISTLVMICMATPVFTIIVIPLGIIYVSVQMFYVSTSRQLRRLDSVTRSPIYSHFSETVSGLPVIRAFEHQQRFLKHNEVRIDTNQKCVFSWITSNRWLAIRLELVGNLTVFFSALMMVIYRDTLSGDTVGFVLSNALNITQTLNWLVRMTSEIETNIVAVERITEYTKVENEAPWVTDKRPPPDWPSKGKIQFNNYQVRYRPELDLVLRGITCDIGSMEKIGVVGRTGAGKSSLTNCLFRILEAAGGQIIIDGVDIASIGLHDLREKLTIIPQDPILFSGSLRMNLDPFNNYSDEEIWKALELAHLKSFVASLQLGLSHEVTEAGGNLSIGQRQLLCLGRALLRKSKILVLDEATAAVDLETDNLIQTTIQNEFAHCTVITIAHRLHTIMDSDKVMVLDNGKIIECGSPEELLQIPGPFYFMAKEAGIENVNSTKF
ATP-dependent translocase ABCB1 (Mus musculus, UniProt P06795), sequence (P06795 whole entry): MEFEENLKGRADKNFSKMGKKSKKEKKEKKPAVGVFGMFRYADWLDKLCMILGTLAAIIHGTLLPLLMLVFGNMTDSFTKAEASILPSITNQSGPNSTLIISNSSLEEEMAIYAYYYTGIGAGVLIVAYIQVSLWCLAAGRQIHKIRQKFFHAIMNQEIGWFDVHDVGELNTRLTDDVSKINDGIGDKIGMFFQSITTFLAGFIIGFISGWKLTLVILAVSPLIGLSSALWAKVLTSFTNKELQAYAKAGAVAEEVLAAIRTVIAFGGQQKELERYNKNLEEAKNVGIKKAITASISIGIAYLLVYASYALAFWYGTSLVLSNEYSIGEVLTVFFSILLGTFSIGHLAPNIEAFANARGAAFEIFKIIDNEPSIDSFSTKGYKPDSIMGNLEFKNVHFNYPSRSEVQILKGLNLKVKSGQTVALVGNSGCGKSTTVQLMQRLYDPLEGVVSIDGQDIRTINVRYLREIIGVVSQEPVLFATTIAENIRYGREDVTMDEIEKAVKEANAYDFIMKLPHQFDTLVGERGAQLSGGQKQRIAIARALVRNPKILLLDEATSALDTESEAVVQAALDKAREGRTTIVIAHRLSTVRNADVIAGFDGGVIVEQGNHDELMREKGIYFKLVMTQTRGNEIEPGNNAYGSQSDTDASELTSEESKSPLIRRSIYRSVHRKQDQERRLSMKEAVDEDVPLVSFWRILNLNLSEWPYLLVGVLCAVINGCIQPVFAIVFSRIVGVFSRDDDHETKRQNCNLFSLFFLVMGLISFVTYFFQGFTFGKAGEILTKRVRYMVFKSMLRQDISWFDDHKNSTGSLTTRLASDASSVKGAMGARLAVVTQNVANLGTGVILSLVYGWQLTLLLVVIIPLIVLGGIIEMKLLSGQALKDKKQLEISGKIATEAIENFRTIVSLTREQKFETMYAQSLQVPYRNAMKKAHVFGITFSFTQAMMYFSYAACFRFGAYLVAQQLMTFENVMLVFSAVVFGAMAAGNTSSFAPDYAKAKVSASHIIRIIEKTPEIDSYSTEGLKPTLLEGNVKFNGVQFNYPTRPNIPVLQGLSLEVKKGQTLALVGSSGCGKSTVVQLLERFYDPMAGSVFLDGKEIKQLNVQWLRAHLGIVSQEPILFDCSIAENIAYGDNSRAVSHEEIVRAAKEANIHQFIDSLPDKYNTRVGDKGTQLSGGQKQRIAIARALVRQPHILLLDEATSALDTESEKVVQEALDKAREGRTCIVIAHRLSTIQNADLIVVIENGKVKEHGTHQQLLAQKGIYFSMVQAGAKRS

In the case of `C/C=C/C[C@@H](C)C(=O)[C@H]1C(=O)N[C@@H](C(C)C)C(=O)N(C)CC(=O)N(C)[C@@H](CC(C)C)C(=O)N[C@@H](C(C)C)C(=O)N(C)[C@@H](CC(C)C)C(=O)N[C@@H](C)C(=O)N[C@H](C)C(=O)N(C)[C@@H](CC(C)C)C(=O)N(C)[C@@H](CC(C)C)C(=O)N(C)[C@@H](C(C)C)C(=O)N1C` [VALSPODAR], the Activity result in data set [1], in [2], in data set [3] and in data set [4] was “inhibitor [+]” each time.
Take `COc1cc2c(cc1OC)CN(CCc1ccc(NC(=O)c3cc(OC)c(OC)cc3NC(=O)c3cnc4ccccc4c3)cc1)CC2`: the Activity result in [5] is “inhibitor [+]”.
For the compound `O=C1NC(=O)C(c2ccccc2)(c2ccccc2)N1` [PHENYTOIN], the Activity result in [6] is “substrate [+]”; in [7], “substrate [+]”; in [8], “is not a substrate [-]”; in data set [9], “is not a substrate [-]”.
Regarding `NC(=O)N1c2ccccc2C=Cc2ccccc21` [CARBAMAZEPINE], the Activity entry in [10] is “is not a inhibitor [-]”; in [7] it was “is not a substrate [-]”; in data set [8] it was “is not a substrate [-]”; in data set [11], “is not an inhibitor [-]”; in data set [9] it was “is not a substrate [-]”.
Take `CC[C@@H](C(N)=O)N1CCCC1=O`: the Activity result in data set [6] is “is not a substrate [-]”; in data set [7] it was “substrate [+]”; in [8], “is not a substrate [-]”; in data set [9], “is not a substrate [-]”.
With `CC[C@]1(O)C[C@@H]2CN(CCc3c([nH]c4ccccc34)[C@@](C(=O)OC)(c3cc4c(cc3OC)N(C)[C@H]3[C@@](O)(C(=O)OC)[C@H](OC(C)=O)[C@]5(CC)C=CCN6CC[C@]43[C@@H]65)C2)C1` [VINBLASTINE], the Activity entry in [6] was “substrate [+]”.

Values taken from ChEMBL document CHEMBL2074217, “Differences in the transport of the antiepileptic drugs phenytoin, levetiracetam and carbamazepine by human and mouse P-glycoprotein” (Neuropharmacology, 2006).
